In paper PMC8068522 (European journal of nuclear medicine and molecular imaging, 2019):

Experiments:
PSMA(+) PC3 PIP cells [1] = assay: cell uptake and internalization; assay type: cell-based, human; details: initially; per 1 million cells
Outline: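 HPLC-purified 177Lu radioligands were incubated with PSMA(+) PC3 PIP cells for 1 h up to 24 h. Total cell-surface uptake and internalized fraction were expressed as percentage incubated dose per 1 million cells, mean ± SD, n = 3. Specificity was checked by blocking with excess (~10 μM) of a known PSMA inhibitor.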

PSMA(+) PC3 PIP tumor = assay: tissue biodistribution, PSMA; assay type: in vivo, mouse; details: 24 h
PSMA(+) PC3 PIP cells [2] = assay: clonogenic survival assay; assay type: cell-based, human; details: 48 h of incubation, colony formation
Outline: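 PSMA(+) PC3 PIP and PSMA(−) PC3 flu cells were exposed to HPLC-purified 177Lu radioligands for 48 h at 37 °C, then scored for colony formation (mean ± SD, n = 3). D0 was the activity concentration (kBq/mL) giving 37% survival.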

[3] = tested on: PSMA(+) PC3 PIP flank tumor model; assay: PSMA-targeted radionuclide therapy in flank tumor model; assay type: in vivo, male NOD/SCID mice; details: single 111 MBq i.v.
[4] = acute radiotoxicity after 8 weeks; assay type: in vivo, male NOD/SCID mice; details: 8 weeks post-treatment, 111 MBq
Outline: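 Tumour-bearing male NOD/SCID mice (PSMA(+) PC3 PIP flank, ~60–85 mm3, 14–18 days post-inoculation) got one 111 MBq tail-vein dose of 177Lu radioligand or saline. At 8 weeks, n = 3 per group underwent complete blood analysis (haemoglobin, white cells, neutrophils, platelets) and necropsy with H&E anatomic pathology at a phenotyping core.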

For `O=C([O-])CN1CCN(CC(=O)[O-])CCN(CC(=O)NCC2CCC(C(=O)N[C@@H](Cc3ccc4ccccc4c3)C(=O)NCCCC[C@H](NC(=O)N[C@@H](CCC(=O)O)C(=O)O)C(=O)O)CC2)CCN(CC(=O)[O-])CC1.[177Lu+3]` (some centres unmarked) [177Lu-PSMA-617], the “cell uptake within PSMA(+) PC3 PIP cells” value (PSMA(+) PC3 PIP cells [1]) was ~ 40 % of the incubated dose, the kidney uptake (PSMA(+) PC3 PIP tumor) was < 0.5 ID/g and the “D0 (37% survival)” value (PSMA(+) PC3 PIP cells [2]) was 24–32 kBq/mL. The median survival [3] was 130 days, the “mice reaching a relative tumor volume > 4 times the initial volume” value [3] was “only one mouse” and the parotid glands pathology [4] was “mild changes”. The platelets [4] was “significantly lower platelets than those in the other treatment groups” and the testes pathology [4] was “most severe degenerative changes and loss of seminiferous epithelium”.
